PostGolgi ctrl – growth inhibition of yeast control strain, primary screen, counter-screen for post-Golgi transport modulator project; efflux-deficient yeast background strain, growth absorbance A615, 16 h; inhibition, % at 10 µM; 5% of 98,000 active; AID 738, 2007
FAK blocker – FAK kinase inhibitors, primary screen, biochemical. Focal adhesion kinase 1 (Homo sapiens), Q05397. biochemical FAK kinase activity assay. inhibition, %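 (tested at 7 µM)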. 0.84% of 97,000 active; in the data active means inhibition above about 19%
Target sequence (Q05397 whole entry, looked up): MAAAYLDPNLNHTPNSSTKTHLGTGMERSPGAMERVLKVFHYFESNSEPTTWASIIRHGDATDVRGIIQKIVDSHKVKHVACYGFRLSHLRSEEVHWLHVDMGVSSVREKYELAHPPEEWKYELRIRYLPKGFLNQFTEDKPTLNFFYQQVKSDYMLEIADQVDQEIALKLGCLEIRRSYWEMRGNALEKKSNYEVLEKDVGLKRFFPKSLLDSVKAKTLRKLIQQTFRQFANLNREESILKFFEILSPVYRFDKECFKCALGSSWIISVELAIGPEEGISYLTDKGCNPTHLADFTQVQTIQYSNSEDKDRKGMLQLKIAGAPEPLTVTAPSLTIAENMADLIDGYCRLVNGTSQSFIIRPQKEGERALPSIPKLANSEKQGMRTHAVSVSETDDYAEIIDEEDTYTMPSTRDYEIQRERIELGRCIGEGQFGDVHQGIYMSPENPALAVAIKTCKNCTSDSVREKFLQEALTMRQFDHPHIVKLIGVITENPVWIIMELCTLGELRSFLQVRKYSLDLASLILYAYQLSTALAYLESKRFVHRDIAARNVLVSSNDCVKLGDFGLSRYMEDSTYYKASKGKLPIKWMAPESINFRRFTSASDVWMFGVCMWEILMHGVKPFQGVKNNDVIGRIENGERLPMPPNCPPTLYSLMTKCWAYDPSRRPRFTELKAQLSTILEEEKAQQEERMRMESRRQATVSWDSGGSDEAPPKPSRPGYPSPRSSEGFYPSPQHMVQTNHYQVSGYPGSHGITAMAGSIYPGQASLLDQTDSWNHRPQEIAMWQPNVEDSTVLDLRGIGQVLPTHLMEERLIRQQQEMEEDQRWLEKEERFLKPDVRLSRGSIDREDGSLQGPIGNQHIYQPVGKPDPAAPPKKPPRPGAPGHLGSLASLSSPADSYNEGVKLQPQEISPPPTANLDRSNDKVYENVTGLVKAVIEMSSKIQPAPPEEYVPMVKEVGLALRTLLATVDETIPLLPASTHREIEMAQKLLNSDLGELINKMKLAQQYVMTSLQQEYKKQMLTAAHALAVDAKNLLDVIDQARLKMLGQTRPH
Calb biofilm kill – clotrimazole potentiators killing Candida biofilms, primary screen, with clotrimazole, Alamar Blue | inhibition, % at 6 µM | AID 834, 2007 | 0.14% of 85,000 active | C. albicans biofilm + clotrimazole;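 active means inhibition above 20%; inactive means inhibition below 20%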;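 further: preformed 24 hr biofilms exposed to compound for 48 hr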
tolC growth inh – growth inhibitors of E. coli tolC mutant, primary screen, strain BW25113 ΔtolC::kan, 384-well; OD615; growth inhibition, % at 10 µM (by protocol); 2.2% of 65,000 active;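 active means growth inhibition at or above a cutoff equal to the mean over every tested compound plus 3 SD, cut at about 60% in these data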;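 further: growth measured after 20 h incubation at 37 °C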
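System: E. coli ΔtolC::kan strain BW25113; Buffer or medium: LB broth supplemented with 50 µg/mL kanamycin; Compound: 10 µM final, single dose; Incubation: bacterial growth with compound for 20 h at 37 °C; Signal: A615 absorbance measurement; Evaluation: growth inhibition in percent.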
PostGolgi yeast – phenotypic screen on post-Golgi transport, primary screen; post-Golgi transport phenotypic cell assay; AID 739, 2007; inhibition, % at 10 µM; 0.9% of 98,000 active;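 further: yeast cells grown in 1536-well plates; yeast grown about 18 h at 30C before absorbance read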
PTK2B oligo ant – antagonists of Pyk2 self-association, primary screen, Q293 cells, FERM NanoBiT luminescence, HTS. Protein-tyrosine kinase 2-beta (Homo sapiens), Q14289. 0.83% of 99,000 active. z-score (the deposit names both 25 µM and 10 µM). hits give low values. AID 1347419, 2020;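 active means Z-score of -3 or lower, scaled per plate to the spread of control and sample wells; inactive means z-score above -3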;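 further: negative z-score means lost luminescence so less FERM oligomerization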
A number is an active result; 0 = inactive; - = not tested or not shown. An excerpt weighted towards active compounds, which were near 6.9% of everything screened. Unless noted, no stated cut-off is given here; in the data, active means inhibition above about 30%; inactive means the rest.

SMILES	PostGolgi ctrl	FAK blocker	Calb biofilm kill	tolC growth inh	PostGolgi yeast	PTK2B oligo ant
CCOC(=O)c1[nH]c2cc3c(cc2c1CCCN1C(=O)c2ccccc2C1=O)OCCO3	0	0	0	0	0	0
C=CCN(C(=O)c1ccccc1)c1ccc(OC)cc1	0	0	0	0	0	0
O=C(NCC(c1ccco1)N1CCN(c2ccc(F)cc2)CC1)OCc1ccccc1 (stereo unspecified)	-	-	-	-	-	-3
C=C(C)COc1ccc(-c2[nH]ncc2-c2ccccc2OC)c(O)c1	52	0	0	0	54	0
CCCCNS(=O)(=O)c1ccc2nc(SCC(=O)c3ccccc3OC)[nH]c2c1	0	0	0	-	0	0
Cc1ccc(OCc2n[nH]c(=S)n2C2CCCCC2)cc1	41	0	0	-	0	0
Cc1ccc(C(=O)NCc2ccccn2)c(Cl)c1	0	0	0	-	0	0
O=C(c1ccc(COc2ccccc2Cl)o1)N1CCN(c2ccccc2)CC1	46	0	0	84	0	-
O=S(=O)(CC(O)COc1ccccc1Cl)c1ccccc1 (stereo unspecified)	0	0	-	-	0	0
O=C(Nc1ccc(-c2cn3ccccc3n2)cc1)c1ccc(Cl)cc1	0	0	-	-	0	0
COc1ccc(-c2cc(C(F)(F)F)c3c(=O)n(-c4ccccc4)[nH]c3n2)cc1	33	0	0	-	0	-4.1
CCOC(=O)N1CCC(N(C(=O)Nc2ccc(CC)cc2)C(C)CC)CC1 (stereo unspecified)	30	0	0	0	0	0
Cc1cccc(NS(=O)(=O)c2cc(C(=O)OCC(=O)Nc3cc(C)on3)ccc2C)c1	0	0	-	0	0	-3.4
O=C(CNC(=O)c1ccccn1)N/N=C/c1ccccc1	0	0	-	-	0	0
COC(=O)CN1C(=O)S/C(=C/c2ccc(N3CCCCC3)o2)C1=O	0	0	-	-	0	0
Cc1nnc(NC(=O)c2ccc(S(=O)(=O)N3CCCCCC3)cc2)o1	0	0	-	0	0	0
O=C(O)c1sc2cc(C(F)(F)F)cnc2c1-c1ccccc1	0	0	-	-	0	0
N#Cc1c(NC(=O)Cn2c(=O)oc3ccccc32)oc(-c2ccccc2)c1-c1ccccc1	0	0	0	0	0	-3.77
COc1cc(-c2cn(S(=O)(=O)c3cccc4nsnc34)nc2N)cc(OC)c1OC	0	0	0	-	0	0
CC(C)(CNc1ccc([N+](=O)[O-])cc1Cl)CNS(C)(=O)=O	0	0	0	-	0	0
CCc1cc2c(=O)n(Cc3ccco3)c(SCc3c(C)noc3C)nc2s1	33	0	0	65	0	0
O=C(NC12CC3CC(CC(C3)C1)C2)c1ccccc1O	0	0	0	62.5	0	0
Cc1nn(-c2ccccc2)c2c1C(=O)N(c1ccccc1)C(=O)C(C)(C)C2	35	0	0	-	0	0
OCCN(CCO)c1nc(N2CCCCC2)c2nc(N(CCO)CCO)nc(N3CCCCC3)c2n1	-	-	0	100	-	-
O=C(CS(=O)c1cccc(Cl)c1)Nc1ccccc1Cl (stereo unspecified)	0	0	-	-	0	0
SMILES	PostGolgi ctrl	FAK blocker	Calb biofilm kill	tolC growth inh	PostGolgi yeast	PTK2B oligo ant
CCCCn1c(=O)c(-c2ccccc2)c(O)c2ccccc21	32	0	0	0	0	0
Cc1sc(NC(=O)c2ccco2)c(C(c2cccnc2)N2CCC(C)CC2)c1C (stereo unspecified)	41	0	0	-	86	-4.3
Cc1ccccc1Cn1nc(C)c(NC(=O)c2noc3c2CCc2ccccc2-3)c1C	38	0	0	68	0	-
CCc1cc(C(c2ccc(F)cc2)N2CCOCC2)c(NC(=O)c2ccccc2)s1 (stereo unspecified)	0	0	-	-	32	0
O=C(NCC(c1cccnc1)N1CCN(c2ccc(F)cc2)CC1)c1cccc(Cl)c1 (stereo unspecified)	91	0	0	0	77	0
CC1CCN(CCOc2cc(Cl)ccc2Cl)CC1	0	0	0	-	49	0
N#Cc1c(NC(=O)CSc2n[nH]c(N)n2)oc(-c2ccccc2)c1-c1ccccc1	0	0	0	-	0	-3.38
O=C(Nc1nccs1)C(NS(=O)(=O)c1ccc(Br)s1)c1ccccc1 (stereo unspecified)	0	0	0	61	0	0
CCOC(=O)c1c(C)n(C)c2ccc(OCC(O)Cn3nc(C)c(Br)c3C)cc12 (stereo unspecified)	-	0	-	88	-	0
O=C(O)CCSCCC(=O)O	0	-	-	0	33	0
